# Measured values of several laboratories.
# Protocols differ between the studies behind these lines.
# Target: RAC-alpha serine/threonine-protein kinase (AKT1, Homo sapiens, UniProt P31749)
SMILES,assay,conditions,remaining binding
N[C@H]1CCN(c2nccc(-c3cnn4ncccc34)n2)C1,binding,1 µM,97%
CC(=O)C1=C(C)N(c2cccc(C(F)(F)F)c2)C(=O)N[C@@H]1c1ccc(C#N)nc1,"cell-free assay, competition with immobilised ligand",1 µM,90.4%
C[C@@H]1CN(c2ccc3ncc(-c4ccc5[nH]nc(C6CC6)c5c4)n3n2)C[C@H](C)O1,"binding, competition with immobilised ligand",50 nM,98%
CS(=O)(=O)N1CCCC(NC(=O)[C@H](CCC2CCCCC2)NC(=O)c2ccc(CNc3ncnc4c3nnn4-c3ccccc3)cc2)C1 (stereo partly shown),"cell-free assay, competition with immobilised ligand",0.1 µM,100%
O=C(c1ccc(Nc2ncc(Cl)c(-c3ccc(Cl)s3)n2)cc1)N1CCC(N2CCCC2)CC1,"binding, competition with immobilised ligand",1 µM,100%
O=C(Nc1cnc(Oc2ccc(F)cc2)nc1)N1CCc2ncccc2[C@@H]1c1ccc(F)cc1,"cell-free assay, competition with immobilised ligand",1 µM,100%
C[C@@H]1CCN(c2nccc(-c3cnn4ncccc34)n2)C1,binding,1 µM,93%
COc1cnc(Nc2cccc(S(N)(=O)=O)c2)nc1N1CCN(c2ccccc2)C(=O)C1,"binding, competition with immobilised ligand",1 µM,100%
O=C(Nc1cccnn1)N1CCC(=Cc2cccc(Oc3ccc(C(F)(F)F)cn3)c2)CC1,"cell-free assay, competition with immobilised ligand",1 µM,93%
CCN1CCN(Cc2ccc(C(=O)Nc3ccc(C)c(Oc4ccc5c(c4)CC(=O)N5)c3)cc2C(F)(F)F)CC1,"binding, competition with immobilised ligand",1 µM,94%
CC1=C(C#N)C(c2ccc3c(c2)c(NC(=O)c2ccccc2C)nn3C)C(C#N)=C(C)N1,"cell-free assay, competition with immobilised ligand",1 µM,94%
O=C(c1ccc(Nc2nccc(-c3cc4ccccc4s3)n2)cc1)N1CCC(N2CCCC2)CC1,"binding, competition with immobilised ligand",1 µM,100%
CN(CCCC(F)(F)F)c1nccc(-c2cnn3ncccc23)n1,binding,1 µM,100%
O=C(NCC1CCOCC1)c1n[nH]cc1NC(=O)c1c(F)cccc1F,"binding, competition with immobilised ligand",1 µM,95%
COc1ccnn2ncc(-c3ccnc(N(C)C)n3)c12,binding,1 µM,100%
CC(C)(C)c1ccc(-c2nc(CBr)nn2-c2cccc(O)c2)cc1,"cell-free assay, competition with immobilised ligand",10 µM,94%
